Data reported in ChEMBL document CHEMBL3286129, “Optimization of peptidomimetic boronates bearing a P3 bicyclic scaffold as proteasome inhibitors” (Eur J Med Chem, 2014).

Columns and labels:
Format in all cases: functional
SNB-19 = assay: Growth inhibition of human SNB19 cells
[1] = Cytotoxicity against human breast cancer cells assessed as cell growth at 10 uM relative to control; settings: Cancer cell lines, read-out: Activity
How it was run: (§1)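 Single-concentration screen against a panel of human cancer cell lines. Each value is the mean percent growth across the cell lines of that tumour subpanel.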

[2] = Growth inhibition of human HOP92 cells
RPMI-8226 = assay: Growth inhibition of human RPMI8226 cells
A549 = assay: Growth inhibition of human A549/ATCC cells
K562 = assay: Growth inhibition of human K562 cells
[3] = Growth inhibition of human HCT15 cells
TK-10 = assay: Growth inhibition of human TK10 cells
786-0 = assay: Growth inhibition of human 786-0 cells
U-251 = assay: Growth inhibition of human U251 cells
PC-3 = assay: Growth inhibition of human PC3 cells
CAKI-1 = assay: Growth inhibition of human CAKI-1 cells
NCI-H226 = assay: Growth inhibition of human NCI-H226 cells
[4] = Cytotoxicity against human CNSC cells assessed as cell growth at 10 uM relative to control; settings: read-out: Activity; how it was run: as §1
ACHN = assay: Growth inhibition of human ACHN cells
[5] = Growth inhibition of human LOXIMVI cells; settings: LOX IMVI
[6] = Growth inhibition of human SF539 cells
[7] = Cytotoxicity against human leukemia cells assessed as cell growth at 10 uM relative to control; settings: read-out: Activity; how it was run: as §1
[8] = Growth inhibition of human OVCAR8 cells
SK-MEL-2 = assay: Growth inhibition of human SK-MEL-2 cells
[9] = read-out: LC50 (the source's name)

## CC(C)C[C@H](NC(=O)CCn1ccc2ncccc2c1=O)B(O)O
SNB-19
  TGI: > 100 µM
SNB-19; [9]
  CC50: > 100 µM
[1]
  growth at 10 µM: 68%
[2]; HOP-92
  GI50: 16.8 µM
  TGI: 71.3 µM
[2]; HOP-92, read-out: LC50 (the source's name)
  CC50: > 100 µM
RPMI-8226
  GI50: 3.22 µM
  TGI: > 100 µM
RPMI-8226; [9]
  CC50: > 100 µM
A549
  GI50: 38 µM
  TGI: > 100 µM
A549; [9]
  CC50: > 100 µM
K562
  GI50: 17.2 µM
  TGI: > 100 µM
K562; [9]
  CC50: > 100 µM
[3]; HCT-15
  GI50: 21.3 µM
  TGI: > 100 µM
[3]; HCT-15, read-out: LC50 (the source's name)
  CC50: > 100 µM
TK-10
  GI50: 5.16 µM
  LC50: > 100 µM
  TGI: 47.7 µM
786-0
  GI50: 7.94 µM
  TGI: > 100 µM
786-0; [9]
  CC50: > 100 µM
U-251
  GI50: 33 µM
  TGI: > 100 µM
U-251; [9]
  CC50: > 100 µM
PC-3
  GI50: 41.4 µM
  TGI: > 100 µM
PC-3; [9]
  CC50: > 100 µM
CAKI-1
  GI50: 19.4 µM
  TGI: > 100 µM
CAKI-1; [9]
  CC50: > 100 µM
NCI-H226
  GI50: 2.68 µM
  TGI: 8.9 µM
NCI-H226; [9]
  CC50: 48 µM
[4]
  growth at 10 µM: 82.9%
ACHN
  GI50: 9.15 µM
  TGI: > 100 µM
ACHN; [9]
  CC50: > 100 µM
[5]
  GI50: 6.37 µM
  TGI: 28.4 µM
[5]; [9]
  CC50: > 100 µM
[6]; SF-539
  GI50: 2.76 µM
  TGI: 8.38 µM
[6]; SF-539, read-out: LC50 (the source's name)
  CC50: > 100 µM
[7]
  growth at 10 µM: 34.8%
[8]; OVCAR-8
  GI50: 37.5 µM
  TGI: > 100 µM
[8]; OVCAR-8, read-out: LC50 (the source's name)
  CC50: > 100 µM
SK-MEL-2
  GI50: 18.3 µM
  LC50: > 100 µM
  TGI: > 100 µM
